Results pooled from the literature.
Target: Insulin-like growth factor 1 receptor (IGF1R, Homo sapiens, UniProt P08069)

CN(C)c1nccc(-c2cnn3ncccc23)n1  remaining binding (binding; 1 µM): 100%
CC(=O)c1c(NS(C)(=O)=O)c2cc(-c3ccc(Cl)cc3)c(-c3ccc(Cl)cc3Cl)nc2n(C)c1=O  remaining binding (cell-free assay; competition with immobilised ligand; 1 µM): 100%
COc1cnc(Nc2cccc(S(N)(=O)=O)c2)nc1N1CCN(c2ccccc2)CC1  remaining binding (binding; competition with immobilised ligand; 1 µM): 100%
CN(C)c1ncc(F)c(-c2cnn3ncccc23)n1  remaining binding (binding; 1 µM): 100%
COc1cnc(Nc2cccc(S(N)(=O)=O)c2)nc1N1CCN(c2ccccc2)C(=O)C1  remaining binding (binding; competition with immobilised ligand; 1 µM): 100%
O=C(c1ccc(Nc2ncc(Cl)c(-c3cc4ccccc4s3)n2)cc1)N1CCC(N2CCCC2)CC1  remaining binding (binding; competition with immobilised ligand; 1 µM): 40%
O=C(O)c1cc(-c2ccc(C3CCNCC3)cc2)c2ccc(-c3ccc(C(F)(F)F)cc3)cc2c1  remaining binding (cell-free assay; competition with immobilised ligand; 1 µM): 95%
c1cncc(-c2cccc(Nc3nccc(NC4CCCCC4)n3)c2)c1  remaining binding (binding; competition with immobilised ligand; 10 µM): 67%
O=C(NCCCN1CCOCC1)c1ccc(Nc2ncc(Cl)c(-c3ccc(Cl)s3)n2)cc1  remaining binding (binding; competition with immobilised ligand; 1 µM): 44%
CSc1cccnc1N1CCN(Cc2nc3ccccc3[nH]2)CC1  remaining binding (cell-free assay; competition with immobilised ligand; 1 µM): 100%
CN(c1nccc(-c2cnn3ncccc23)n1)C1CC1  remaining binding (binding; 1 µM): 93%
O=C1NC(c2ccccn2)Sc2ccccc21 (stereo not shown)  remaining binding (cell-free assay; competition with immobilised ligand; 1 µM): 80%
C[C@H]1CCN(c2nccc(-c3cnn4ncccc34)n2)C1  remaining binding (binding; 1 µM): 90%
O=C(NCC1CCOCC1)c1n[nH]cc1NC(=O)c1c(F)cccc1F  remaining binding (binding; competition with immobilised ligand; 1 µM): 96%
CO[C@@H](C)c1c(Nc2ccc([C@H](N(C)C(=O)C3CCS(=O)(=O)CC3)C(F)(F)F)cc2)cnc2cc(Cl)nn12  remaining binding (cell-free assay; competition with immobilised ligand; 1 µM): 100%
C[C@@H](c1ccc(-n2cnc3c(N)ncnc32)cc1)N1CCc2nn(C)c(Cc3ccccc3)c2C1=O  remaining binding (binding; competition with immobilised ligand; 0.1 µM): 38%
N[C@@H]1CCN(c2nccc(-c3cnn4ncccc34)n2)C1  remaining binding (binding; 1 µM): 99%
CC(C)CC(=O)N1CCc2nc(-c3ccc(Br)cc3)nc(N(C)Cc3ccccc3)c2C1  remaining binding (cell-free assay; competition with immobilised ligand; 0.1 µM): 83%
F[C@@H]1CCN(c2nccc(-c3cnn4ncccc34)n2)C1  remaining binding (binding; 1 µM): 89%
COc1ncc2cc3ccccc3nc2c1C#N  remaining binding (cell-free assay; competition with immobilised ligand; 5 µM): 86%
O=C(NCCCN1CCOCC1)c1ccc(Nc2nccc(-c3cc4ccccc4s3)n2)cc1  remaining binding (binding; competition with immobilised ligand; 1 µM): 100%
CCS(=O)(=O)c1cc2cc(C[C@](O)(CC(C)(C)c3ccc(F)cc3C(N)=O)C(F)(F)F)[nH]c2cn1  remaining binding (cell-free assay; competition with immobilised ligand; 1 µM): 100%
CC1CCCN1c1nccc(-c2cnn3ncccc23)n1 (stereo not shown)  remaining binding (binding; 1 µM): 96%
CN1CCN(c2cnc3c(C4CCN(C(=O)c5ccc(OC(F)(F)F)cc5N)CC4)ncnc3c2)CC1  remaining binding (cell-free assay; competition with immobilised ligand; 1 µM): 100%
C[C@@H]1CN(c2ccc3ncc(-c4ccc5[nH]nc(C6CC6)c5c4)n3n2)C[C@H](C)O1  remaining binding (binding; competition with immobilised ligand; 0.5 µM): 100%
